Measurements reported in the RNAGym collection of RNA variant scans (doi:10.1038/s41586-018-0170-7).

B1: tRNA (parent)
chain: GUUCCGUUGGCGUAAUGGUAACGCGUCUCCCUCCUAAGGAGAAGACUGCGGGUUCGAGUCCCGUACGGAACG

Variants of: B1
Assay: yeast fitness, log relative to wild type (ln ratio); higher = fitter; tRNA-Arg(CCU), competitive growth, 37 C, 1 M NaCl
How it was run: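 For each genotype, fitness is defined as the natural log of its generation number over the wild type's. The tRNA-Arg(CCU) variant library was on a HIS3 centromeric plasmid in BY4742 with the chromosomal gene removed, and pools were first grown 4 generations in SC-HIS at 30 °C and then ~6.5 generations (~26.5 h) in SC-HIS 1M NaCl at 37 °C. Generations were calculated from OD-scaled log2 output/input frequency, weighted by inverse variance across replicates, using counts from 125 bp paired-end Illumina sequencing.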

Row | Variant | yeast fitness (ln)
1 | G1A U2G C27U A43C C46U A70U C71U | -0.0479
2 | G1A U2C G6U C27U C46U C66U A69G A70U C71U | -0.518
3 | U2G G6U C27U A43C C66U A69G C71U | -0.645
4 | G1A U2G G6U C27U C46U C66A | -0.2
5 | C66A A70G C71U | -0.0666
6 | G1A U2C G6U A43C C46U C66A A69G A70G | -0.25
7 | U2G A69G A70G C71U | -0.191
8 | C27U C71U | -0.0403
9 | G1A U2G G6U C27U A43C A69G A70U | -0.454
10 | G1A U2C G6U C27U A43C A69G A70G C71U | -0.238
11 | G1A A43C C46U C66U A69G C71U | -0.295
12 | U2G G6A C46U A70U C71U | -0.449
13 | U2G G6A C27U A43C C71U | -0.197
14 | U2G G6U C66U A69G A70U | -0.409
15 | G1A C27U C66A C71U | -0.159
16 | U2G A43C C66A C71U | -0.267
17 | G6U C46U C66U A69G C71U | -0.594
18 | G1A U2G G6U A43C C66U A69G A70G | -0.371
19 | G1A U2C G6A A43C C46U A70U C71U | -0.0375
20 | G6A C46U A70U | -0.237
21 | G1A U2G G6A A43C C46U C66A A70U | -0.191

Row | Variant | yeast fitness (ln)
22 | G1A U2C G6U A70U C71U | -0.158
23 | G6U C66A C71U | -0.0261
24 | G6U A43C C46U A69G A70U C71U | -0.438
25 | U2C C46U A70G | 0.000328
26 | A43C C46U C66U A69G A70G | -0.117
27 | G1A U2C | -0.00128
28 | U2C G6A A43C C66A A69G A70G C71U | -0.218
29 | G1A G6U C27U A43C C46U A69G A70G | -0.346
30 | G6U C46U C66A A69G A70U C71U | -0.418
31 | G1A U2G G6U C27U A70G | -0.274
32 | G1A G6U A43C C66A A69G C71U | -0.863
33 | G6A C27U A69G C71U | -0.243
34 | G1A G6U C66A A70U C71U | -0.159
35 | U2G A43C C46U A69G A70U | -0.00112
36 | U2G C27U C66U A70U | -0.0967
37 | G1A U2G C27U A43C C46U C66U A70U C71U | -0.329
38 | U2G G6A C27U A43C C66U A69G C71U | -0.35
39 | C27U A43C C46U A69G | -0.0156
40 | U2G G6A C66U A69G A70U | -0.00753
41 | U2C G6A C27U C46U A70G | -0.0764
42 | U2G G6A C27U C66U A69G A70U | -0.0719

Row | Variant | yeast fitness (ln)
43 | U2C G6A C46U | -0.0163
44 | G1A U2C G6A C46U C66U A69G A70G | -0.0859
45 | U2G C27U | -0.0566
46 | U2C G6U C27U C46U C66U A69G A70U | -0.218
47 | G1A G6U A43C C46U A69G A70G | -0.281
48 | G6U A43C C66U A69G A70U C71U | -0.393
49 | G6U C27U A43C C46U A70U | -0.206
50 | G6A C66U C71U | -0.0335
51 | U2G G6U C27U C66U A69G A70U C71U | -0.439
52 | G1A C27U C46U C66A C71U | -0.148
53 | G1A G6A C27U A70U | -0.293
54 | U2G C27U C66U A69G A70G C71U | -0.264
55 | G6A A43C C46U C66U A69G A70U C71U | -0.233
56 | C27U A43C C46U C66U A69G A70U | -0.285
57 | G1A A43C C46U C66A C71U | -0.139
58 | G6A | -0.0301
59 | U2G C27U A43C C66U | -0.214
60 | U2G C66U A70G C71U | -0.121
61 | G1A U2C G6U C46U C66U A69G A70U C71U | -0.317
62 | G1A U2C C27U A69G C71U | -0.131
63 | U2C G6U C66A A69G A70G | -0.0222

Row | Variant | yeast fitness (ln)
64 | G1A C27U A43C A70U C71U | -0.269
65 | U2G G6U C27U C46U C66A A69G A70G C71U | -0.25
66 | G1A U2C G6A C66U C71U | -0.083
67 | G1A U2G G6U A43C C46U A70G C71U | -0.338
68 | U2C C27U A43C C46U C66U A70G | -0.0949
69 | U2G G6A C27U C66A A69G A70U C71U | -0.499
70 | G1A A43C C66U A70U | -0.21
71 | U2G C46U A70G | -0.0123
72 | U2G C27U A69G C71U | -0.152
73 | G6A C27U C66A A70G C71U | -0.364
74 | U2G G6A C27U C66U A70U C71U | -0.364
75 | G1A U2C A43C C46U A70U | -0.0817
76 | C27U C46U A69G A70G C71U | -0.298
77 | G6U C66U A69G A70U C71U | -0.481
78 | G1A G6U A43C C46U C66U A70G C71U | -0.278
79 | G1A G6A C66U A70U | -0.0527
80 | G6U A43C A70U C71U | -0.287
81 | G1A U2G G6A C66U A69G A70G | -0.282
82 | U2C G6A C27U A43C C46U C66U C71U | -0.122
83 | C27U A43C C46U A70G C71U | -0.209
84 | U2G C27U C46U A69G C71U | -0.112
